Source: paper PMC8961603 (RSC Advances, 2022)
Values after ≈ are worked out from the molar mass of the structure shown. “Also recorded” adds a separate entry of the source.

Legend:
[1] = In vitro cytotoxicity assay; format: cell-based; conditions: African green monkey, Vero cells, Vero IC50 cytotoxicity, MTT
[2] = system: third stage instar larvae of Aedes aegypti; assay: Larvicidal bioassay; format: in vivo; conditions: for larvicidal activity (in words): 24, 48 and 72 h exposure, 50-250 μg ml^−1
Vero cells = assay: In vitro cytotoxicity assay; format: cell-based; conditions: MTT
[3] = system: human blood cells (red blood cell suspension); assay: Haemolytic assay; format: cell-based
Method in brief: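 Fresh anticoagulated human blood spun 10 min at 2000 rpm; pellet resuspended in 0.9% NaCl to a 2% v/v red cell suspension. Cells incubated with test compound at 25, 50 or 100 μg ml−1 for 1 h at 37 °C, 5% CO2. Haemoglobin release read at 540 nm. Controls were 1% v/v NaOH for complete lysis and 0.9% NaCl for none. Percent haemolysis was calculated.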

[4] = system: Aedes aegypti larvae (midgut); assay: Histopathological analysis of larvae; format: in vivo; conditions: 72 h exposure
[5] = 24 h exposure, log probit analysis
[6] = 48 h exposure, log probit analysis
[7] = 72 h exposure, log probit analysis
[8] = Aedes aegypti, 24 h, 24 h exposure, log probit analysis
[9] = Aedes aegypti, 48 h, 48 h exposure, log probit analysis
[10] = Aedes aegypti, 72 h, 72 h exposure, log probit analysis
[11] = larvicidal LC50 used in QSAR training set, exposure time not given

**Q.** With `SC1=NCN(/C=C/c2ccccc2)N1N=Cc1ccc(Br)cc1` [CA 10, 2-{[(4-Bromophenyl)methylidene]amino}-1-[(E)-2-phenylethenyl]-2,5-dihydro-1H-1,2,4-triazole-3-thiol] as the molecule, how does the IC50 [1] read?
**A.** 241 ± 0.01 µg/mL (≈ 622 µM)

**Q.** And the LC90 [2, 5]?
**A.** 210.414 ppm

**Q.** And the LC90 [2, 6]?
**A.** 172.096 ppm

**Q.** And the LC90 [2, 7]?
**A.** 122.913 ppm

**Q.** What about the LC50 [2, 8] of the same molecule?
**A.** 156 µg/mL

**Q.** And the LC50 [2, 9]?
**A.** 121 µg/mL

**Q.** What about the LC50 [2, 10] of the same molecule?
**A.** 50.3 µg/mL

**Q.** What does the source list for “2-(3-Methylphenyl)-5-[(E)-2-phenylethenyl]-5,6-dihydro[1,2,4]triazolo[5,1-b][1,3,4]thia diazole [CATD 4]”?
**A.** Vero IC50 cytotoxicity (Vero cells): 252 ± 0.20 µg/mL; LC50 [2, 11]: 0.15 µM

**Q.** Which IC50 [1] does the source give for `Nc1ccc(/C=C/C(=O)NNc2ccc([N+](=O)[O-])cc2[N+](=O)[O-])cc1` [ACA 1, (2E)-3-(4-Aminophenyl)-N′-(2,4-dinitrophenyl)prop-2-enehydrazide] here?
**A.** 285 ± 0.05 µg/mL (≈ 830 µM)

**Q.** For `NC(=S)NNC(=O)/C=C/c1ccc(N)cc1` [ACA 3, 2-[(2E)-3-(4-Aminophenyl)prop-2-enoyl]hydrazine-1-carbothioamide], which IC50 [1] is on record?
**A.** 254 ± 0.03 µg/mL (≈ 1070 µM)

**Q.** Which IC50 [1] does the source give for `O=[N+]([O-])c1ccc(C=NN2C(S)=NCN2/C=C/c2ccccc2)cc1` [CA 9, 2-{[(4-Nitrophenyl)methylidene]amino}-1-[(E)-2-phenylethenyl]-2,5-dihydro-1H-1,2,4-triazole-3-thiol] here?
**A.** 235 ± 0.05 µg/mL (≈ 665 µM)

**Q.** What does the source list for `CC(C)=CCc1c(O)cc(O)c2c1O[C@H](c1ccccc1)CC2=O` [Glabranin, reference compound]?
**A.** IC50 [1]: 252 ± 0.2 µg/mL (≈ 777 µM); Hemolytic (%) ([3]; Conc. 25 PPM): 2.326%; Hemolytic (%) ([3]; Conc. 50 PPM): 4.713%; Hemolytic (%) ([3]; Conc. 100 PPM): 5.217%; LC90 [2, 5]: 311.453 ppm; LC90 [2, 6]: 241.010 ppm; LC90 [2, 7]: 179.532 ppm; LC50 [2, 8]: 258 µg/mL; LC50 [2, 9]: 199 µg/mL; LC50 [2, 10]: 140 µg/mL

**Q.** Which IC50 [1] does the source give for `Cc1cccc(C2=NN3C(=NCN3/C=C/c3ccccc3)S2)c1` [CATD 2, 2-(3-Methylphenyl)-5-[(E)-2-phenylethenyl]-5,6-dihydro[1,2,4]triazolo[5,1-b][1,3,4]thiadiazole] here?
**A.** 218 ± 0.02 µg/mL (≈ 680 µM)

**Q.** What about the “Hemolytic (%)” value ([3]; Conc. 25 PPM) of the same molecule?
**A.** 4.605%

**Q.** What about the “Hemolytic (%)” value ([3]; Conc. 50 PPM) of the same molecule?
**A.** 5.367%

**Q.** What about the “Hemolytic (%)” value ([3]; Conc. 100 PPM) of the same molecule?
**A.** 5.759%

**Q.** What about the “larvicidal activity (in words)” value [2] of the same molecule?
**A.** effectively showed larvicidal activity

**Q.** And the LC90 [2, 5]?
**A.** 311.453 ppm

**Q.** And the LC90 [2, 6]?
**A.** 241.010 ppm

**Q.** And the LC90 [2, 7]?
**A.** 179.532 ppm

**Q.** What about the LC50 [2, 8] of the same molecule?
**A.** 187 µg/mL

**Q.** And the LC50 [2, 9]?
**A.** 132 µg/mL

**Q.** And the LC50 [2, 10]?
**A.** 86.6 µg/mL

**Q.** And the “histopathological findings in larvae” value [4]?
**A.** severe lesions that primarily affected the midgut epithelium

**Q.** With “(2E)-3-(4-Aminophenyl)-N′-(2,4-dinitrophenyl)prop-2-enehydrazide [ACA 4]” as the molecule, how does the “Vero IC50 cytotoxicity” value (Vero cells) read?
**A.** 328 ± 0.02 µg/mL

**Q.** What about the “Hemolytic (%)” value ([3]; Conc. 25 PPM) of the same molecule?
**A.** 1.736%

**Q.** What about the “Hemolytic (%)” value ([3]; Conc. 50 PPM) of the same molecule?
**A.** 2.122%

**Q.** And the “Hemolytic (%)” value ([3]; Conc. 100 PPM)?
**A.** 3.460%

**Q.** What about the “larvicidal activity (in words)” value [2] of the same molecule?
**A.** slow mortality; also recorded: effectively showed larvicidal activity

**Q.** What about the LC50 [2, 5] of the same molecule?
**A.** 101.176 ppm

**Q.** And the LC90 [2, 5]?
**A.** 358.428 ppm

**Q.** What about the LC50 [2, 6] of the same molecule?
**A.** 88.823 ppm

**Q.** And the LC90 [2, 6]?
**A.** 323.217 ppm

**Q.** And the LC50 [2, 7]?
**A.** 47.347 ppm

**Q.** What about the LC90 [2, 7] of the same molecule?
**A.** 240.784 ppm

**Q.** What about the LC50 [2, 11] of the same molecule?
**A.** 0.10 µM

**Q.** What about the “histopathological findings in larvae” value [4] of the same molecule?
**A.** severe lesions that primarily affected the midgut epithelium

**Q.** With `CN(C)c1ccc(/C=C/C=NN2C(S)=NCN2/C=C/c2ccccc2)cc1` [CA 11, 2-({(2E)-3-[4-(Dimethylamino)phenyl]prop-2-en-1-ylidene}amino)-1-[(E)-2-phenylethenyl]-2,5-dihydro-1H-1,2,4-triazole-3-thiol] as the molecule, how does the IC50 [1] read?
**A.** 229 ± 0.02 µg/mL (≈ 607 µM)

**Q.** With `Oc1ccc(C2=NN3C(=NCN3/C=C/c3ccccc3)S2)cc1O` [CATD 3, 4-{5-[(E)-2-Phenylethenyl]-5,6-dihydro[1,2,4]triazolo[5,1-b][1,3,4]thiadiazol-2-yl}benzene-1,2-diol] as the molecule, how does the IC50 [1] read?
**A.** 270 ± 0.2 µg/mL (≈ 798 µM)

**Q.** What does the source list for “2-{[(4-Chlorophenyl) methylidene] amino}-1-[(E)-2-phenylethenyl]-2,5-dihydro-1H-1,2,4-triazole-3-thiol [CA 1]”?
**A.** Vero IC50 cytotoxicity (Vero cells): 309 ± 0.21 µg/mL; LC50 [2, 11]: 0.13 µM

**Q.** Which “Vero IC50 cytotoxicity” value (Vero cells) does the source give for “1-[(E)-2-Phenylethenyl]-2-{[(3,4,5-trimethoxy phenyl) methylidene] amino}-2,5-dihydro-1H-1,2,4-triazole-3-thiol [CA 5]” here?
**A.** 223 ± 0.05 µg/mL

**Q.** With `CC(=O)OCC(CCn1cnc2cnc(N)nc21)COC(C)=O` [FMCV, Famciclovir, reference compound] as the molecule, how does the IC50 [1] read?
**A.** 270 ± 0.2 µg/mL (≈ 840 µM)

**Q.** What about the “Hemolytic (%)” value ([3]; Conc. 25 PPM) of the same molecule?
**A.** 4.802%

**Q.** What about the “Hemolytic (%)” value ([3]; Conc. 50 PPM) of the same molecule?
**A.** 6.448%

**Q.** What about the “Hemolytic (%)” value ([3]; Conc. 100 PPM) of the same molecule?
**A.** 8.901%

**Q.** What about the LC90 [2, 6] of the same molecule?
**A.** 241.010 ppm

**Q.** And the LC90 [2, 7]?
**A.** 179.532 ppm

**Q.** And the LC50 [2, 8]?
**A.** 248 µg/mL

**Q.** What about the LC50 [2, 9] of the same molecule?
**A.** 203 µg/mL

**Q.** What about the LC50 [2, 10] of the same molecule?
**A.** 139 µg/mL

**Q.** Which IC50 [1] does the source give for `COc1cc(C=NN2C(S)=NCN2/C=C/c2ccccc2)ccc1O` [CA 7, 2-Methoxy-4-[({2-[(E)-2-phenylethenyl]-5-sulfanyl-2,3-dihydro-1H-1,2,4-triazol-1-yl}imino)methyl] phenol] here?
**A.** 295 ± 0.04 µg/mL (≈ 832 µM)
